Experimental data as given in article PMC9070660 (RSC Advances, 2019).

Legend:
[1] = tested on: OVCAR3 cells; assay: MTT cell viability assay, OVCAR3; type: cell-based, human
Method in brief: (§1)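 Culture: SKOV3 in RPMI-1640 with 10% FBS and penicillin-streptomycin at 37 °C, 5% CO2; OVCAR3 and IOSE80 in DMEM. Cells seeded at 1 × 10^4 per well, grown 24 h, then exposed to a range of test compound concentrations for 48 h. MTT (2 mg mL−1 stock) added, […]; formazan dissolved in DMSO; A490 read. IC50 calculated; SI = IC50 IOSE80/IC50 cancer line; three separate experiments.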

[2] = tested on: IOSE80 cells; assay: MTT cell viability assay, normal ovarian epithelial cells IOSE80; type: cell-based; settings: Homo sapiens, IOSE80, 48 h, read-out: IC50 (cell viability) IOSE80
Method in brief: as §1

[3] = tested on: SKOV3 cells; assay: MTT cell viability assay, SKOV3; type: cell-based, human
Method in brief: as §1

With `CC(=O)O[C@H]1C(=O)[C@@]2(C)[C@H]([C@H](OC(=O)c3ccccc3)[C@]3(O)C[C@H](OC(=O)[C@H](O)[C@@H](NC(=O)c4ccccc4)c4ccccc4)C(C)=C1C3(C)C)[C@]1(OC(C)=O)CO[C@@H]1C[C@@H]2O` [Paclitaxel] the IC50 ([1]; Homo sapiens, OVCAR-3, 48 h, read-out: IC50 (cell viability) OVCAR3) was 380 ± 40 nM, the “SI (selectivity index) OVCAR3” value ([1]; IC50 IOSE80 cell line/IC50 OVCAR3) was 4.5 and the IC50 [2] was 1700 ± 100 nM. The IC50 ([3]; Homo sapiens, SK-OV-3, 48 h, read-out: IC50 (cell viability) SKOV3) was 430 ± 30 nM and the “SI (selectivity index) SKOV3” value ([3]; IC50 IOSE80 cell line/IC50 SKOV3) was 4.0.
